Measured values: ChEMBL document CHEMBL1142093, “In vitro activity of the oxazolidinone RWJ-416457 against linezolid-resistant and -susceptible staphylococci and enterococci” (2007)
≈ marks a conversion by molar mass, not a printed value.

Key:
Staphylococcus aureus [1] = test: Antimicrobial activity against methicillin-resistant Staphylococcus aureus Ho 4536-0367 with heterozygous 23S rRNA G2576U mutation; format: functional
How it was run: (§1)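 MIC by CLSI agar dilution. Resistant clinical enterococcal and S. aureus isolates came mostly from UK patients, a few from Brazil and Austria. Laboratory mutants were selected from clinical isolate ST/02/2121, RN4220 and hypermutable RN4220ΔmutS. Selection used serial broth passage with linezolid rising arithmetically from 0.5 to 10 μg/ml, then repeated subculture on agar with 10 μg/ml linezolid.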

Staphylococcus aureus [2] = test: Antimicrobial activity against methicillin-resistant Staphylococcus aureus Ho 4280-0256 with heterozygous 23S rRNA G2576U mutation; format: functional; how it was run: as §1
Staphylococcus aureus [3] = test: Antimicrobial activity against methicillin-resistant Staphylococcus aureus Ho 4536-0368 with heterozygous 23S rRNA G2576U mutation; format: functional; how it was run: as §1
Staphylococcus aureus [4] = test: Antimicrobial activity against methicillin-resistant Staphylococcus aureus Ho 4280-0257 with heterozygous 23S rRNA G2576U mutation; format: functional; how it was run: as §1
Staphylococcus aureus [5] = test: Antimicrobial activity against methicillin-resistant Staphylococcus aureus Ho 4280-0258 with heterozygous 23S rRNA G2576U mutation; format: functional; how it was run: as §1
Staphylococcus aureus [6] = test: Antimicrobial activity against methicillin-resistant Staphylococcus aureus B2 with heterozygous 23S rRNA G2576U mutation; format: functional; how it was run: as §1
Staphylococcus aureus [7] = test: Antimicrobial activity against Staphylococcus aureus RN4220; format: functional; how it was run: as §1
Staphylococcus aureus [8] = test: Antimicrobial activity against Staphylococcus aureus RN4220 with 23S rRNA G2447T mutation; format: functional; how it was run: as §1
Staphylococcus aureus [9] = test: Antimicrobial activity against Staphylococcus aureus RN4220 with 23S rRNA G2576U mutation; format: functional; how it was run: as §1
Staphylococcus aureus [10] = test: Antimicrobial activity against Staphylococcus aureus RN4220 deltamutS with 23S rRNA G2576U mutation; format: functional; how it was run: as §1
Staphylococcus aureus [11] = test: Antimicrobial activity against Staphylococcus aureus RN4220 deltamutS revertant with 23S rRNA G2576U mutation; format: functional; how it was run: as §1
Staphylococcus aureus [12] = test: Antimicrobial activity against Staphylococcus aureus RN4220 deltamutS with 23S rRNA G2576U and A2503G mutation; format: functional; how it was run: as §1
Staphylococcus aureus [13] = test: Antimicrobial activity against Staphylococcus aureus ST/02/2121; format: functional; how it was run: as §1
Staphylococcus aureus [14] = test: Antimicrobial activity against Staphylococcus aureus ST/02/2121 with 23S rRNA T2504C mutation; format: functional; how it was run: as §1
Staphylococcus aureus [15] = test: Antimicrobial activity against Staphylococcus aureus ST/02/2121 with 23S rRNA G2447T mutation; format: functional; how it was run: as §1
Staphylococcus aureus [16] = test: Antimicrobial activity against Staphylococcus aureus RN4220 deltamutS; format: functional; how it was run: as §1
Enterococcus faecalis [17] = test: Antimicrobial activity against Enterococcus faecalis Ho 4450-0446 with heterozygous 23S rRNA G2576U mutation; format: functional; how it was run: as §1
Enterococcus faecalis [18] = test: Antimicrobial activity against Enterococcus faecalis 1 L2 with heterozygous 23S rRNA G2576U mutation; format: functional; how it was run: as §1
Enterococcus faecalis [19] = test: Antimicrobial activity against Enterococcus faecalis 25 with heterozygous 23S rRNA G2576U mutation; format: functional; how it was run: as §1
Enterococcus faecalis [20] = test: Antimicrobial activity against Enterococcus faecalis 37 with heterozygous 23S rRNA G2576U mutation; format: functional; how it was run: as §1
Enterococcus faecalis [21] = test: Antimicrobial activity against Enterococcus faecalis 45 with heterozygous 23S rRNA G2576U mutation; format: functional; how it was run: as §1
Enterococcus faecalis [22] = test: Antimicrobial activity against Enterococcus faecalis 9 with heterozygous 23S rRNA G2576U mutation; format: functional; how it was run: as §1
Enterococcus faecium [23] = test: Antimicrobial activity against Enterococcus faecium Ho 5114-0276 with heterozygous 23S rRNA G2576U mutation; format: functional; how it was run: as §1
Enterococcus faecium [24] = test: Antimicrobial activity against Enterococcus faecium 28 with heterozygous 23S rRNA G2576U mutation; format: functional; how it was run: as §1
Enterococcus faecium [25] = test: Antimicrobial activity against Enterococcus faecium 44 with heterozygous 23S rRNA G2576U mutation; format: functional; how it was run: as §1
Enterococcus faecium [26] = test: Antimicrobial activity against Enterococcus faecium Ho 4418-0062 with heterozygous 23S rRNA G2576U mutation; format: functional; how it was run: as §1
Enterococcus faecium [27] = test: Antimicrobial activity against Enterococcus faecium 18 with heterozygous 23S rRNA G2576U mutation; format: functional; how it was run: as §1
Enterococcus faecium [28] = test: Antimicrobial activity against Enterococcus faecium 31 with heterozygous 23S rRNA G2576U mutation; format: functional; how it was run: as §1
Enterococcus faecium [29] = test: Antimicrobial activity against Enterococcus faecium 16 with homozygous 23S rRNA G2576U mutation; format: functional; how it was run: as §1
Enterococcus faecium [30] = test: Antimicrobial activity against Enterococcus faecium 34 with homozygous 23S rRNA G2576U mutation; format: functional; how it was run: as §1
Enterococcus faecium [31] = test: Antimicrobial activity against Enterococcus faecium Ho 4136-0042; format: functional; conditions: in the assay text read “H0 4136-0043” for “Ho 4136-0042”
How it was run: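 MIC by CLSI agar dilution against a clinical enterococcal isolate. The isolates were either linezolid-susceptible UK clinical isolates (about 100 per group) or among 23 linezolid-resistant clinical enterococci and S. aureus, mostly from UK patients, with a few from Brazil and Austria.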

Enterococcus faecium [32] = test: Antimicrobial activity against Enterococcus faecium 3 with heterozygous 23S rRNA G2576U mutation
Enterococcus faecium [33] = test: Antimicrobial activity against Enterococcus faecium 2 L1 with homozygous 23S rRNA G2576U mutation

| SMILES | MIC (Staphylococcus aureus [1]) [µg/mL] | MIC (Staphylococcus aureus [2]) [µg/mL] | MIC (Staphylococcus aureus [3]) [µg/mL] | MIC (Staphylococcus aureus [4]) [µg/mL] | MIC (Staphylococcus aureus [5]) [µg/mL] | MIC (Staphylococcus aureus [6]) [µg/mL] | MIC (Staphylococcus aureus [8]) [µg/mL] | MIC (Staphylococcus aureus [9]) [µg/mL] | MIC (Staphylococcus aureus [10]) [µg/mL] | MIC (Staphylococcus aureus [11]) [µg/mL] | MIC (Staphylococcus aureus [12]) [µg/mL] | MIC (Staphylococcus aureus [14]) [µg/mL] | MIC (Staphylococcus aureus [15]) [µg/mL] | MIC (Enterococcus faecalis [18]) [µg/mL] | MIC (Enterococcus faecalis [19]) [µg/mL] | MIC (Enterococcus faecalis [20]) [µg/mL] | MIC (Enterococcus faecalis [21]) [µg/mL] | MIC (Enterococcus faecalis [22]) [µg/mL] | MIC (Enterococcus faecium [23]) [µg/mL] | MIC (Enterococcus faecium [24]) [µg/mL] | also measured |
| --- | --- | --- | --- | --- | --- | --- | --- | --- | --- | --- | --- | --- | --- | --- | --- | --- | --- | --- | --- | --- | --- |
| CC(=O)NC[C@H]1CN(c2ccc(N3Cc4cn(C)nc4C3)c(F)c2)C(=O)O1 | 2 (≈ 5.36 µM) | 4 (≈ 10.7 µM) | 8 (≈ 21.4 µM) | 8 (≈ 21.4 µM) | 8 (≈ 21.4 µM) | 8 (≈ 21.4 µM) | 8 (≈ 21.4 µM) | 4 (≈ 10.7 µM) | 8 (≈ 21.4 µM) | 8 (≈ 21.4 µM) | 8 (≈ 21.4 µM) | 8 (≈ 21.4 µM) | 4 (≈ 10.7 µM) | 16 (≈ 42.9 µM) | 16 (≈ 42.9 µM) | 8 (≈ 21.4 µM) | 8 (≈ 21.4 µM) | 16 (≈ 42.9 µM) | 2 (≈ 5.36 µM) | 8 (≈ 21.4 µM) | MIC (Staphylococcus aureus [7]): 0.5 µg/mL (≈ 1.34 µM); MIC (Staphylococcus aureus [13]): 1 µg/mL (≈ 2.68 µM); MIC (Staphylococcus aureus [16]): 0.5 µg/mL (≈ 1.34 µM); MIC (Enterococcus faecalis [17]): 2 µg/mL (≈ 5.36 µM); MIC (Enterococcus faecium [25]): 4 µg/mL (≈ 10.7 µM); MIC (Enterococcus faecium [26]): 16 µg/mL (≈ 42.9 µM); MIC (Enterococcus faecium [27]): 8 µg/mL (≈ 21.4 µM); MIC (Enterococcus faecium [28]): 8 µg/mL (≈ 21.4 µM); MIC (Enterococcus faecium [29]): 16 µg/mL (≈ 42.9 µM); MIC (Enterococcus faecium [30]): 32 µg/mL (≈ 85.7 µM); MIC (Enterococcus faecium [31]): 16 µg/mL (≈ 42.9 µM); MIC (Enterococcus faecium [32]): 16 µg/mL (≈ 42.9 µM); MIC (Enterococcus faecium [33]): 32 µg/mL (≈ 85.7 µM) |
| CC(=O)NC[C@H]1CN(c2ccc(N3CCOCC3)c(F)c2)C(=O)O1 [LINEZOLID] | 8 (≈ 23.7 µM) | 16 (≈ 47.4 µM) | 32 (≈ 94.9 µM) | 32 (≈ 94.9 µM) | 32 (≈ 94.9 µM) | 32 (≈ 94.9 µM) | 16 (≈ 47.4 µM) | 16 (≈ 47.4 µM) | 16 (≈ 47.4 µM) | 16 (≈ 47.4 µM) | 32 (≈ 94.9 µM) | 16 (≈ 47.4 µM) | 16 (≈ 47.4 µM) | 32 (≈ 94.9 µM) | 32 (≈ 94.9 µM) | 32 (≈ 94.9 µM) | 32 (≈ 94.9 µM) | 64 (≈ 190 µM) | 8 (≈ 23.7 µM) | 16 (≈ 47.4 µM) | MIC (Enterococcus faecium [25]): 16 µg/mL (≈ 47.4 µM); MIC (Enterococcus faecium [26]): 32 µg/mL (≈ 94.9 µM); MIC (Enterococcus faecium [27]): 32 µg/mL (≈ 94.9 µM); MIC (Enterococcus faecium [28]): 32 µg/mL (≈ 94.9 µM); MIC (Enterococcus faecium [29]): 64 µg/mL (≈ 190 µM); MIC (Enterococcus faecium [30]): 64 µg/mL (≈ 190 µM); MIC (Enterococcus faecium [31]): 64 µg/mL (≈ 190 µM); MIC (Enterococcus faecium [32]): 64 µg/mL (≈ 190 µM); MIC (Enterococcus faecium [33]): 64 µg/mL (≈ 190 µM) |
